# Experimental data taken from PMC11529803 (Medicinal chemistry research : an international journal for …, 2024).
# Structures can show the parent of a compound that is named as a salt.
# What was measured:
# [1] = In vivo metabolism and pharmacokinetics of LH708; parameters: species or system Slc3a1 KO male mice
# [2] = system: Slc3a1-knockout mouse model of cystinuria; conditions: after oral gavage; cited from earlier work
# [3] = cited from earlier work
# [4] = L-cystine crystallization inhibition assay; conditions: for EC50 relative to parent LH708: metabolites of LH708
# Outline: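 Supersaturated L-cystine solution was held with test compound over a concentration range for 72 h at 20 °C, then centrifuged at 14,000 rpm for 10 min at room temperature. Supernatant was diluted 10-fold in water and run in triplicate: potassium cyanide in PBS pH 7.4, 25 min shaking, then sodium nitroprusside, with absorbance read at 530 nm. Cystine was read off a standard curve; EC50 came from nonlinear regression.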
# [5] = Crystal growth inhibition by in situ atomic force microscopy; conditions: in situ AFM on {0001} growth hillocks
# Outline: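 Real-time in situ AFM in a fluid cell on hexagonal L-cystine crystals grown from aqueous supersaturated solution (pH 6.3), filtered and air-dried. Surface regenerated for 20 min by flowing supersaturated 2 mM cystine at 20 mL/h. Velocities of {1010} steps on the {0001} basal plane were measured without inhibitor (Vo), then with test compound at 15, 30 and 45 µM under identical conditions.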
smiles,measurement,setting,value
"CN1CCN(C(=O)[C@@H](N)CSSC[C@H](N)C(=O)N2CCN(C)CC2)CC1 [Compound 2, L-cystine bis(N′-methylpiperazide)]",plasma half-life,[1]; after LH708 single dose 150 μmol/kg,~ 10 min
same,main metabolic pathway,"[1]; single iv or oral dose of LH708, plasma and urine",disulfide exchange
same,prevention of L-cystine stone formation,[2],active
same,chemical and metabolic stability compared with L-CDME (1),[3],chemically and metabolically more stable
"N[C@@H](CSSC[C@H](N)C(=O)N1CCNCC1)C(=O)N1CCNCC1 [Compound 3a, L-Cystine bis(piperazide) tetrahydrochloride]",EC50 relative to parent LH708,[4],≤ 2 fold
same,L-cystine crystal growth inhibition (step roughening and decrease of {1010} step velocity),[5],less effective than the other two compounds
"Cl.Cl.Cl.Cl.N[C@@H](CSSC[C@H](N)C(=O)N1CCN(c2ccccc2)CC1)C(=O)N1CCN(c2ccccc2)CC1 [Compound 3e, L-Cystine bis(N′-phenylpiperazide) tetrahydrochloride]",decrease in L-cystine crystallization inhibition activity,[4]; relative to LH708 (N4-methyl),> 10 fold
"Cl.Cl.Cl.Cl.N[C@@H](CSSC[C@H](N)C(=O)N1CCCC12CCNCC2)C(=O)N1CCCC12CCNCC2 [Compound 3j, L-Cystine bis(1,8-diazaspiro[4.5]decan-1-yl) tetrahydrochloride]",reduction in L-cystine crystallization inhibition,[4]; relative to structure isomer 3i,~5 fold
"Cl.Cl.N[C@@H](CSSC[C@H](N)C(=O)NCCN1CCCC1=O)C(=O)NCCN1CCCC1=O [Compound 4e, L-Cystine bis(N′-pyrrolidin-2-one ethyleneamide) dihydrochloride]",L-cystine crystallization inhibition activity (in words),[4],lost almost all of its crystallization inhibition activity
"CN1CCN(C(=O)[C@@H](N)CSSC[C@H](N)C(=O)O)CC1.Cl.Cl.Cl [Compound 25, S-(((R)-2-Amino-3-(4-methylpiperazin-1-yl)-3-oxopropyl)thio)-L-cysteine trihydrochloride]",EC50 relative to parent LH708,[4],≤ 2 fold
